OXTR potentiate = human OXTR potentiation | CHO-OTR cells, Fluo-8 calcium fluorescence, potentiator mode; 0% = oxytocin EC15, 100% = EC100 | activation, % at 3 µM | actives 0.061% (n = 320,000);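 active = activation above that plate's cutoff, the mean activation of tested compounds plus 3 SD, cut at about 6.6% in these data, passing the limit was not always enough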;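 note: 100% uses oxytocin at 75 nM as the full agonist control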
Target sequence (P30559 whole entry, looked up): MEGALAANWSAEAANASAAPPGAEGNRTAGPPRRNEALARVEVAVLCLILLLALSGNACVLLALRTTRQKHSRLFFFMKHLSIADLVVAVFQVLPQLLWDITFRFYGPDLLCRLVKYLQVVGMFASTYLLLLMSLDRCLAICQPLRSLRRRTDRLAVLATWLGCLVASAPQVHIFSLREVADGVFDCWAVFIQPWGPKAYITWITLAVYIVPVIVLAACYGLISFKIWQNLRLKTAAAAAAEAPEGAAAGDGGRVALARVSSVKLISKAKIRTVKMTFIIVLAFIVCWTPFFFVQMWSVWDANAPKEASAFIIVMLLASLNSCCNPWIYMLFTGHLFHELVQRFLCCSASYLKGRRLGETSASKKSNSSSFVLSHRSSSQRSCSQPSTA
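Material: CHO-OTR cells, human receptor; compound dosing: single dose, 3.0 µM nominal final compound concentration; schedule: 6 min compound pre-incubation at room temperature, 100 s kinetic read; measured by: kinetic Fluo-8 calcium fluorescence; read-out basis: % activation vs EC15 and EC100 oxytocin; controls: EC15 oxytocin alone as 0%, 75 nM oxytocin as 100%; replicates: singlicate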
OXTR agonist = activates the human oxytocin receptor; actives 0.32% (n = 320,000); AID 2435; CHO-OTR cells, Fluo-8 calcium fluorescence; normalized: DMSO 0%, oxytocin 100%; P30559; activation, % at 3 µM;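 active = activation above the mean of all tested compounds plus 3 SD, cutoff set per screening run, cut at about 20% in these data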;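 note: peak over basal fluorescence ratio from a 100 s FLIPR kinetic read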
V1aR counter = counter-screen for oxytocin receptor agonists: human V1a receptor agonists; P37288; CHO-V1R cells, Fluo-8 calcium fluorescence, agonist mode; 0% DMSO, 100% 3 nM vasopressin; activation, % at 3 µM; actives 0.25% (n = 320,000);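 active = activation above the mean activation of all tested compounds plus 3 SD, per screening run, cut at about 20% in these data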;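 note: signal is peak over basal fluorescence ratio across a 100 second FLIPR read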
TAAR1 agonist = human TAAR1 agonism. Q96RJ0. CHO RD-HGA16 TAAR1, Fluo-8 calcium fluorescence; vehicle wells 0%, saturating PEA agonist 100%. activation, % at 3 µM. actives 0.99% (n = 360,000). AID 624467;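 active = activation above the mean activation of all test compounds in the run plus 3 SD, cut at about 38% in these data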
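Test system: RD-HGA16 (CHO) cells co-expressing Gα16 and hTAAR1 | Doses: Single dose, 3 µM | Schedule: 17-24 h seeding, 75 min 37 °C dye, 30 min RT | Evaluation: % activation from peak over basal fluorescence ratio, DMSO-to-PEA scaled | Technique: Kinetic Fluo-8 calcium fluorescence | Benchmarks: Low control DMSO, high control PEA (EC100)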
TAAR1 antag = antagonists of human TAAR1. AID 624466. inhibition, % at 3 µM. actives 1.5% (n = 360,000). CHO RD-HGA16 TAAR1, Fluo-8 calcium fluorescence, antagonist;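 active = inhibition above a per-plate cutoff, the mean inhibition of test compounds on that plate plus 3 SD, cut at about 49% in these data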;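 note: 0% = DMSO plus EC80 beta-PEA response and 100% = DMSO alone without agonist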
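Test system: CHO RD-HGA16 cells bearing hTAAR1 | Reagent: β-PEA, EC80 | Compound dosing: 3 µM, single point | Schedule: Dye loading 75 min at 37 °C, then 30 min room temperature | Signal: Calcium fluorescence with Fluo-8 | Evaluation: Percent inhibition of PEA-evoked calcium signal, max/basal emission ratio | Control set: DMSO-only wells and EC80 β-PEA-stimulated wells | Repeats: Singlicate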
An asterisk follows results filed as active; nt = no result shown; + = active, no number. In the library only some 2.3% were active in any assay of this set; here they are far more common.

SMILES	OXTR potentiate	OXTR agonist	V1aR counter	TAAR1 agonist	TAAR1 antag
O=C(Nc1ccc(Cl)cn1)c1cccc(F)c1	-12	-1	-1	3	-21
CCOc1ccc(N=C2NC(=O)S/C2=C\c2ccc(N(C)C)cc2)cc1	-11	3	13	24	57*
CCOc1ccc(/C=N/NC(=O)c2ccc(Cn3cc([N+](=O)[O-])cn3)o2)cc1	-11	1	3	1	6
O=C(COC(=O)c1ccc(N2CCOCC2)c([N+](=O)[O-])c1)Nc1ccc2c(c1)OCO2	-4	5	4	3	16
COc1ccc(Br)cc1C1CC(=O)N2CN(C)CSC2=C1C#N (stereo not drawn)	-2	11	13	46*	-9
Cc1c(CN2CCC(CO)(CCOc3ccccc3)CC2)[nH]c2c(Cl)cccc12	-17	13	8	41*	26
COc1cccc2sc(N(CCCN(C)C)C(=O)c3ccc(S(=O)(=O)N4CCCc5ccccc54)cc3)nc12	-14	7	8	40*	23
O=C(/C=C/c1cccs1)c1ccc(NC(=O)c2cccc(Br)c2)cc1	-7	0	2	7	55*
O=C(N/N=C/c1c(O)ccc2ccccc12)c1ccc(Br)o1	-17	20*	22*	9	-2
CCOC(=O)N1CCN(C(=O)C[C@H]2C[C@@]3(C(=O)OC)C(=C[C@H](C(C)(C)C)O[C@@H]3C)N(Cc3ccc4c(c3)OCO4)C2=O)CC1	nt	nt	nt	-2	-11
C=CCn1c(CCCNC(=O)C(C)(C)C)nc2ccccc21	-3	0	1	2	-8
Cc1ccc(Cl)cc1NC(=O)N(C)CCOC(=O)Nc1cccc(Cl)c1	nt	nt	nt	0	27
COc1ccc(-c2nn(-c3ccccc3)cc2C(=O)N2CCN(S(=O)(=O)c3ccccc3C#N)CC2)cc1	0	0	0	4	50*
CCOC(=O)COc1ccccc1/C=N\NC(=O)c1cc2c(ccc3ccccc32)o1	nt	nt	nt	4	49*
CCCNS(=O)(=O)c1cccc(C(=O)OCc2cc(=O)oc3cc(OC)ccc23)c1	-29	9	8	9	52*
O=C(Cc1ccc(Cl)cc1)Nc1ccc(Br)cc1	-7	-2	-1	40*	32
CCC(CC)c1nnc(NC(=O)Cc2c[nH]c3ccccc23)s1	nt	nt	nt	33	-13
COc1ccc(OC)c(/C=C2\NC(=O)NC2=O)c1	6	0	0	5	-18
O=C(Cn1cnc2ccccc21)N1CCc2ccccc21	-1	1	1	1	15
CC(C)Oc1cc(F)ccc1-c1cc(C(=O)NCc2ccccc2)[nH]n1	nt	nt	nt	1	13
COc1cccc(CNS(=O)(=O)c2ccccc2Br)c1	nt	nt	nt	33	-20
CC1CCC(N(C)C(=O)CN2C(=O)NC(c3ccccc3)(c3ccccc3)C2=O)CC1 (stereo not drawn)	nt	nt	nt	0	-13
COc1ccc2[nH]cc(CCNC(=O)C3CCCCC3)c2c1	-16	0	0	0	-5
CCC(Sc1nc(C)cc(=O)[nH]1)C(=O)Nc1sc2c(c1C#N)CCCC2 (stereo not drawn)	-5	1	1	40*	-32
Cc1ccc2c(c1)N(C(=O)CCC(=O)Nc1ccccc1Cl)CC(C)O2 (stereo not drawn)	-4	-2	-1	-2	-15
SMILES	OXTR potentiate	OXTR agonist	V1aR counter	TAAR1 agonist	TAAR1 antag
COc1ccc(N2CC(C(=O)NCc3ccccc3)CC2=O)cc1 (stereo not drawn)	-9	-1	-1	7	0
O=C(C[C@H]1C=C[C@@H](NC(=O)c2ccncc2)[C@@H](CO)O1)NCC1CC1	nt	nt	nt	0	-3
CC(C)(C)OC(=O)N1CCCC(C(=O)Nc2cccc(C(=O)NCCCCc3ccccc3)c2)C1 (stereo not drawn)	nt	nt	nt	12	56*
Cc1cccc(N2C(=O)c3cccc4c(N(C)CCO)ccc(c34)C2=O)c1	-13	53*	38*	nt	nt
CN(C)CCOc1ccc(C(C)(C)c2ccccc2)cc1	0	2	0	8	-15
O=C(c1cc(=O)[nH]c2ccccc12)N1CCN(S(=O)(=O)c2ccc(Cl)cc2)CC1	5	0	0	30	59*
CCOC(=O)c1cc(-c2cccc(O)c2)oc1C	nt	nt	nt	-2	7
CCC(CC)CN1CCC(CN2C(=S)NC[C@@H]2Cc2ccccc2)CC1	nt	nt	nt	1	-14
COc1ccc2sc(-c3ccc(S(C)(=O)=O)cc3)c(C#CCO)c2c1	-6	3	5	15	46
COc1ccccc1N1CCN(C(=O)C2CCCN(S(=O)(=O)c3ccc4c(c3)CCCN4C(C)=O)C2)CC1 (stereo not drawn)	-23	7	7	15	68*
CCNc1ccccc(-c2ccc3ccccc3n2)c1=O	3	0	2	-1	23
NC(=O)c1ncn2c(=O)n(CCCl)nnc12	nt	nt	nt	6	-10
c1ccc(CCNc2ncnc3scc(C4COc5ccccc5O4)c23)cc1 (stereo not drawn)	-3	0	0	18	71*
CCOC(=O)CNS(=O)(=O)c1cc(-c2nnc(Nc3ccc4c(c3)OCO4)c3ccccc23)ccc1C	1	-2	-1	9	59*
Cc1cc(C(F)(F)F)c2c(N)c(C(=O)NC3CC3)sc2n1	-6	0	0	11	-24
Cc1cc(C(=O)CSc2nc(N)cc(N)n2)c(C)n1CCc1ccc(F)cc1	-14	5	2	39*	17
CCn1ncc(C2=NOC(C(=O)NCCc3ccccc3)C2)c1C (stereo not drawn)	4	0	1	61*	43
Cn1c(/C(C#N)=C(\O)CN2CCN(Cc3ccccc3)CC2)nc2ccccc21	-6	-1	1	2	-22
O=C(N/N=C\c1cn(-c2ccccc2)nc1-c1ccccc1)c1ccc2c(c1)OCO2	-17	-2	0	10	55*
O=C(N[C@H](Cc1ccccc1)C(=O)N1CCN(Cc2ccccn2)CC1)[C@H]1O[C@@H](n2ccc(=O)[nH]c2=O)[C@H](O)[C@@H]1O	nt	nt	nt	1	-6
CCCc1cc(=O)oc2c3c(cc(OCC(=O)NCc4ccncc4)c12)OC(C)(C)CC3	-9	-1	-1	2	49*
Cc1cccc(C)c1-n1nnnc1C(c1ccnc2ccccc12)N1CCOCC1 (stereo not drawn)	nt	nt	nt	2	-6
CCCOc1cc(N(CC)CC)ccc1/C=C(/C#N)c1nc2ccc(C)cc2[nH]1	-14	33*	27*	41*	77*
Cc1ccc(S(=O)(=O)N2[C@@H](Cc3ccccc3)CO[C@H]2CC(=O)c2ccccc2)cc1	nt	nt	nt	0	-6
